Reference: ChEMBL document CHEMBL4823250, “Discovery of thalidomide-based PROTAC small molecules as the highly efficient SHP2 degraders” (Eur J Med Chem, 2021)
Active and inactive are the calls of the source. The rule behind the calls is not given here.

Columns and labels:
[1] = target: T1, Protein cereblon/Tyrosine-protein phosphatase non-receptor type 11 (Homo sapiens, UniProt Q06124+Q96SW2); experiment: Protac activity at SHP2/CRBN in human MV4-11 cells assessed as SHP2 degradation at 8 nM measured after 12 hrs by Western blot analysis relative to control; assay type: cell-based
Procedure, shortened: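 MV4-11 cells (IMDM, 10% FBS, 37 °C, 5% CO2) plated at 1.0×10^6 cells/well and exposed 12 h to 8 or 200 nM. Lysis in RIPA with protease inhibitors, then SDS-PAGE, nitrocellulose transfer and anti-human SHP2 immunoblot. SHP2 signal normalized to GAPDH and percent degradation quantified by densitometry. Reported as the average of two independent measurements.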
Target sequence in this assay (Q96SW2 whole entry partner, one chain of several): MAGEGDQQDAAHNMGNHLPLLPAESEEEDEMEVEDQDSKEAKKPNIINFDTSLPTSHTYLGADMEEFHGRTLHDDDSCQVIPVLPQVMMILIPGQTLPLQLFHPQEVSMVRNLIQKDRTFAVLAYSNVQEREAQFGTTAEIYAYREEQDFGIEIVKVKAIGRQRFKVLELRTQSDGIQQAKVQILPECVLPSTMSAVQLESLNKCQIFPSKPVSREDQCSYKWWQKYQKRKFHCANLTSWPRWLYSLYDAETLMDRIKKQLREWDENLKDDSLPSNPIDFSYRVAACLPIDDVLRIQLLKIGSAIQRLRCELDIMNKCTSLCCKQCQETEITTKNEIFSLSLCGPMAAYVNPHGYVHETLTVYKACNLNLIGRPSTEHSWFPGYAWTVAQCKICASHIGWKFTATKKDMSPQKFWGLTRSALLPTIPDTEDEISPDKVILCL

MV4-11 [2] = experiment: Antiproliferative activity against human MV4-11 cells assessed as inhibition of cell proliferation measured after 72 hrs by MTS assay; assay type: functional, cell-based; conditions: MV4-11, 72 h
Procedure, shortened: (§1)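 MV4;11 (ATCC, STR-authenticated) in IMDM with 10% FBS, penicillin/streptomycin, 37 °C, 5% CO2. Seeded at 1.0–4.0 × 10^4 cells/well, rested 2 h, then exposed to 0.01% DMSO or graded compound concentrations for 72 h. MTS/PMS added for 2–4 h. IC50 from sigmoidal variable-slope nonlinear regression; mean ± SEM of at least three separate assays, each in triplicate.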

[3] = target: T2, Tyrosine-protein phosphatase non-receptor type 11 (Homo sapiens, UniProt Q06124); experiment: Inhibition of human SHP2 catalytic activity
T2 sequence (Q06124 whole entry): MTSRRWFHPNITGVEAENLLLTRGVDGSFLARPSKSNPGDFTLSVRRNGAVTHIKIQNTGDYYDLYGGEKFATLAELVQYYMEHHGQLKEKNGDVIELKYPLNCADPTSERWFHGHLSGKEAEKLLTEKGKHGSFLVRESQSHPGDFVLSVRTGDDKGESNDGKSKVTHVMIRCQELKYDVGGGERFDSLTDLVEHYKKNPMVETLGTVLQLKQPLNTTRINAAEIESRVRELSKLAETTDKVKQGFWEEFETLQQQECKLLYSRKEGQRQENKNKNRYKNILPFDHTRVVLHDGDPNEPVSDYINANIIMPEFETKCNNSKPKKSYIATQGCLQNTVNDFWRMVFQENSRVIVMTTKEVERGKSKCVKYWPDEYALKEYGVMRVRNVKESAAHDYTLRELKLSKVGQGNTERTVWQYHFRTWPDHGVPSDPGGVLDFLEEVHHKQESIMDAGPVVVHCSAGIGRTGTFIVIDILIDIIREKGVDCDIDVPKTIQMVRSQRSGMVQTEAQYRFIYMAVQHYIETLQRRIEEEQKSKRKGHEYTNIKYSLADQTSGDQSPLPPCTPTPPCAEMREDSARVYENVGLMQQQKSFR

[4] = target: T1, Protein cereblon/Tyrosine-protein phosphatase non-receptor type 11; experiment: Protac activity at SHP2/CRBN in human MV4-11 cells assessed as decrease in SHP2 protein level measured after 12 hrs by Western blot analysis; assay type: cell-based; conditions: dose 8-500 nM
Procedure, shortened: (§2)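 MV4-11 cells, 1.0×10^6 cells/well, treated 12 h across a concentration series. Lysed in RIPA plus protease inhibitors, separated by SDS-PAGE onto nitrocellulose and immunoblotted for SHP2 with GAPDH as loading control. Band intensities normalized to GAPDH; DC50 derived from the quantified SHP2 levels.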
Target sequence in this assay (Q96SW2 whole entry partner, one chain of several): as the sequence (Q96SW2 whole entry partner, one chain of several) above

[5] = target: T1, Protein cereblon/Tyrosine-protein phosphatase non-receptor type 11; experiment: Protac activity at SHP2/CRBN in human MV4-11 cells assessed as induction of SHP2 degradation measured after 12 hrs by Western blot analysis; assay type: cell-based; procedure, shortened: as §2
Target sequence in this assay (Q96SW2 whole entry, one chain of several): as the sequence (Q96SW2 whole entry partner, one chain of several) above

[6] = target: T1, Protein cereblon/Tyrosine-protein phosphatase non-receptor type 11; experiment: Protac activity at SHP2/CRBN in human MV4-11 cells assessed as SHP2 degradation at 100 nM measured after 6 hrs by Western blot analysis relative to control; assay type: cell-based
Target sequence in this assay (Q96SW2 whole entry partner, one chain of several): as the sequence (Q96SW2 whole entry partner, one chain of several) above

[7] = target: T1, Protein cereblon/Tyrosine-protein phosphatase non-receptor type 11; experiment: Protac activity at SHP2/CRBN in human MV4-11 cells assessed as SHP2 degradation at 100 nM measured after 24 hrs by Western blot analysis relative to control; assay type: cell-based
Target sequence in this assay (Q96SW2 whole entry partner, one chain of several): as the sequence (Q96SW2 whole entry partner, one chain of several) above

MV4-11 [8] = experiment: Cell cycle arrest in human MV4-11 cells assessed as accumulation at G1 phase measured after 24 hrs by PI staining based flow cytometry assay; assay type: functional
Procedure, shortened: (§3)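 MV4-11 cells treated 24 h, then washed twice in cold PBS and fixed in ethanol overnight at 4 °C. Stained with propidium iodide plus RNase for 15 min at 37 °C. Cell-cycle distribution measured by flow cytometry.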

MV4-11 [9] = experiment: Induction of apoptosis in human MV4-11 cells assessed as viable cells at 70 nM measured after 48 hrs by Annexin V/FITC-PI staining based flowcytometry assay (reference value: 91%); assay type: functional
MV4-11 [10] = experiment: Induction of apoptosis in human MV4-11 cells assessed as early apoptotic cells at 70 nM measured after 48 hrs by Annexin V/FITC-PI staining based flowcytometry assay (reference value: 2.99%); assay type: functional
MV4-11 [11] = experiment: Induction of apoptosis in human MV4-11 cells assessed as late apoptotic cells at 70 nM measured after 48 hrs by Annexin V/FITC-PI staining based flowcytometry assay (reference value: 5.95%); assay type: functional
MV4-11 [12] = experiment: Induction of apoptosis in human MV4-11 cells assessed as necrotic cells at 70 nM measured after 48 hrs by Annexin V/FITC-PI staining based flowcytometry assay (reference value: 0.07%); assay type: functional
MV4-11 [13] = experiment: Induction of apoptosis in human MV4-11 cells assessed as viable cells at 200 nM measured after 48 hrs by Annexin V/FITC-PI staining based flowcytometry assay (reference value: 91%); assay type: functional
MV4-11 [14] = experiment: Induction of apoptosis in human MV4-11 cells assessed as early apoptotic cells at 200 nM measured after 48 hrs by Annexin V/FITC-PI staining based flowcytometry assay (reference value: 2.99%); assay type: functional
MV4-11 [15] = experiment: Induction of apoptosis in human MV4-11 cells assessed as late apoptotic cells at 200 nM measured after 48 hrs by Annexin V/FITC-PI staining based flowcytometry assay (reference value: 5.95%); assay type: functional
MV4-11 [16] = experiment: Induction of apoptosis in human MV4-11 cells assessed as necrotic cells at 200 nM measured after 48 hrs by Annexin V/FITC-PI staining based flowcytometry assay (reference value: 0.07%); assay type: functional
MV4-11 [17] = experiment: Induction of apoptosis in human MV4-11 cells assessed as viable cells at 600 nM measured after 48 hrs by Annexin V/FITC-PI staining based flowcytometry assay (reference value: 91%); assay type: functional
MV4-11 [18] = experiment: Induction of apoptosis in human MV4-11 cells assessed as early apoptotic cells at 600 nM measured after 48 hrs by Annexin V/FITC-PI staining based flowcytometry assay (reference value: 2.99%); assay type: functional
MV4-11 [19] = experiment: Induction of apoptosis in human MV4-11 cells assessed as late apoptotic cells at 600 nM measured after 48 hrs by Annexin V/FITC-PI staining based flowcytometry assay (reference value: 5.95%); assay type: functional
MV4-11 [20] = experiment: Induction of apoptosis in human MV4-11 cells assessed as necrotic cells at 600 nM measured after 48 hrs by Annexin V/FITC-PI staining based flowcytometry assay (reference value: 0.07%); assay type: functional
[21] = target: T3, Tyrosine-protein phosphatase non-receptor type 11 (Homo sapiens) (UniProt Q06124); experiment: Induction of SHP2 degradation in CRBN knock out human MV4-11 cells at 8 to 200 nM measured after 12 hrs by Western blot analysis; assay type: cell-based; conditions: dose 8-200 nM
T3 sequence (whole entry): T2 sequence (Q06124 whole entry)

MV4-11 [22] = experiment: Cytotoxicity against CRBN knock out human MV4-11 cells assessed as cell viability measured after 72 hrs by MTS assay; assay type: cell-based; conditions: MV4-11, 72 h
Procedure, shortened: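 MV4;11 cells with CRBN knocked out, cultured in IMDM with 10% FBS, penicillin/streptomycin, 37 °C, 5% CO2. Seeded at 1.0–4.0 × 10^4 cells/well, rested 2 h, then given 0.01% DMSO or graded compound concentrations for 72 h. Viability by MTS/PMS over 2–4 h. IC50 from sigmoidal variable-slope fit; mean ± SEM of ≥3 assays in triplicate.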

MV4-11 [23] = experiment: Cytotoxicity against human MV4-11 cells assessed as cell viability measured after 72 hrs by MTS assay; assay type: functional, cell-based; conditions: MV4-11, 72 h; procedure, shortened: as §1
MV4-11 [24] = experiment: Cell cycle arrest in human MV4-11 cells assessed as accumulation at G1 phase at 200 nM measured after 24 hrs by PI staining based flow cytometry assay; assay type: functional; procedure, shortened: as §3
[25] = Homo sapiens, MV4-11, read-out: Activity

C[C@@H]1OCC2(CCN(c3cnc(Sc4cccc(NC(=O)CCC(=O)NCCCCCCCCCCCCNc5cccc6c5C(=O)N(C5CCC(=O)NC5=O)C6=O)c4Cl)c(N)n3)CC2)[C@@H]1N (some centres undefined)
Activity [1]: 18%

C[C@@H]1OCC2(CCN(c3cnc(Sc4cccc(NC(=O)CCC(=O)NCCOCCOCCOCCNc5cccc6c5C(=O)N(C5CCC(=O)NC5=O)C6=O)c4Cl)c(N)n3)CC2)[C@@H]1N (some centres undefined)
Activity [1]: 28%

C[C@@H]1OCC2(CCN(c3cnc(Sc4cccc(N)c4Cl)c(N)n3)CC2)[C@@H]1N
IC50 (MV4-11 [2]): 60 nM
IC50 [3]: 17 nM

C[C@@H]1OCC2(CCN(c3cnc(Sc4cccc(NC(=O)CCC(=O)NCCCCCCCCNc5cccc6c5C(=O)N(C5CCC(=O)NC5=O)C6=O)c4Cl)c(N)n3)CC2)[C@@H]1N (some centres undefined)
Activity [1]: 22%

C[C@@H]1OCC2(CCN(c3cnc(Sc4cccc(NC(=O)CCC(=O)NCCCOCCOCCOCCCNc5ccc6c(c5)C(=O)N(C5CCC(=O)NC5=O)C6=O)c4Cl)c(N)n3)CC2)[C@@H]1N (some centres undefined)
Activity [1]: 42%

C[C@@H]1OCC2(CCN(c3cnc(Sc4cccc(NC(=O)CCC(=O)NCCCCCCCCCCNc5cccc6c5C(=O)N(C5CCC(=O)NC5=O)C6=O)c4Cl)c(N)n3)CC2)[C@@H]1N (some centres undefined)
Activity [1]: 0%

C[C@@H]1OCC2(CCN(c3cnc(Sc4cccc(NC(=O)CCC(=O)NCCOCCNc5ccc6c(c5)C(=O)N(C5CCC(=O)NC5=O)C6=O)c4Cl)c(N)n3)CC2)[C@@H]1N (some centres undefined)
Activity [1]: < 5%

C[C@@H]1OCC2(CCN(c3cnc(Sc4cccc(NC(=O)CCC(=O)NCCOCCNc5cccc6c5C(=O)N(C5CCC(=O)NC5=O)C6=O)c4Cl)c(N)n3)CC2)[C@@H]1N (some centres undefined)
Activity [1]: 6%

C[C@@H]1OCC2(CCN(c3cnc(Sc4cccc(NC(=O)CCC(=O)NCCOCCOCCNc5cccc6c5C(=O)N(C5CCC(=O)NC5=O)C6=O)c4Cl)c(N)n3)CC2)[C@@H]1N (some centres undefined)
Activity [1]: 25%

C[C@@H]1OCC2(CCN(c3cnc(Sc4cccc(NC(=O)CCC(=O)NCCCOCCOCCOCCCNc5cccc6c5C(=O)N(C5CCC(=O)NC5=O)C6=O)c4Cl)c(N)n3)CC2)[C@@H]1N (some centres undefined)
Activity [1]: 46%
Activity [4]: Dose-Dependent Effect
DC50 [5]: 6.02 nM
Activity [6]: > 50%
Activity [7]: > 90%
IC50 (MV4-11 [2]): 207 nM
Activity (MV4-11 [8]): Dose-Dependent Effect
viability at 0.07 µM (MV4-11 [9]; [25]): 87.5%
Activity (MV4-11 [10]): 4.76%
Activity (MV4-11 [11]): 8.01%
Activity (MV4-11 [12]): 0.175%
viability at 0.2 µM (MV4-11 [13]; [25]): 81%
Activity (MV4-11 [14]): 7.23%
Activity (MV4-11 [15]): 11.3%
Activity (MV4-11 [16]): 0.39%
viability at 0.6 µM (MV4-11 [17]; [25]): 76.9%
Activity (MV4-11 [18]): 7.88%
Activity (MV4-11 [19]): 14.3%
Activity (MV4-11 [20]): 0.907%
Activity [21]: inactive
IC50 (MV4-11 [22]): 2630 nM
IC50 (MV4-11 [23]): 207 nM
IC50 [3]: 202 nM

C[C@@H]1OCC2(CCN(c3cnc(Sc4cccc(NC(=O)CCC(=O)NCCCCCCCCCCCNc5cccc6c5C(=O)N(C5CCC(=O)NC5=O)C6=O)c4Cl)c(N)n3)CC2)[C@@H]1N (some centres undefined)
Activity [1]: 26%

C[C@@H]1OCC2(CCN(c3cnc(Sc4cccc(NC(=O)CCC(=O)NCCOCCOCCNc5ccc6c(c5)C(=O)N(C5CCC(=O)NC5=O)C6=O)c4Cl)c(N)n3)CC2)[C@@H]1N (some centres undefined)
Activity [1]: < 5%

C[C@@H]1OCC2(CCN(c3cnc(Sc4cccc(NC(=O)CCC(=O)NCCOCCOCCOCCNc5ccc6c(c5)C(=O)N(C5CCC(=O)NC5=O)C6=O)c4Cl)c(N)n3)CC2)[C@@H]1N (some centres undefined)
Activity [1]: < 5%

C[C@@H]1OCC2(CCN(c3cnc(Sc4cccc(NC(=O)CCC(=O)NCCCCCCCCCCCCCNc5cccc6c5C(=O)N(C5CCC(=O)NC5=O)C6=O)c4Cl)c(N)n3)CC2)[C@@H]1N (some centres undefined)
Activity [1]: 8%

C[C@@H]1OCC2(CCN(c3cnc(Sc4cccc(NC(=O)CCC(=O)NCCCCCCCCCNc5cccc6c5C(=O)N(C5CCC(=O)NC5=O)C6=O)c4Cl)c(N)n3)CC2)[C@@H]1N (some centres undefined)
Activity [1]: 23%

CC1(N)CCN(c2cnc(-c3cccc(Cl)c3Cl)c(N)n2)CC1
IC50 (MV4-11 [2]): 475 nM
Activity (MV4-11 [9]): 94%
Activity (MV4-11 [10]): 3.98%
Activity (MV4-11 [11]): 4.52%
Activity (MV4-11 [12]): 0.078%
Activity (MV4-11 [13]): 88.5%
Activity (MV4-11 [14]): 4.68%
Activity (MV4-11 [15]): 6.43%
Activity (MV4-11 [16]): 0.099%
Activity (MV4-11 [17]): 86.5%
Activity (MV4-11 [18]): 5.08%
Activity (MV4-11 [19]): 7.74%
Activity (MV4-11 [20]): 0.098%
IC50 (MV4-11 [22]): 803 nM
IC50 (MV4-11 [23]): 572 nM
Activity (MV4-11 [24]): Active
